The values that follow come from ChEMBL document CHEMBL1132108, “Design, synthesis, and activity of a series of pyrrolidine-3-carboxylic acid-based, highly specific, orally active ET(B) antagonists containing a diphenylmethylamine acetamide side chain” (J Med Chem, 1999).

The target of data set [1] is Endothelin receptor, ET-A/ET-B (Homo sapiens) (UniProt P24530+P25101). Kind of data set: Ratio of binding affinity towards human endothelin receptor type A to human endothelin receptor type B (hETA to hETB). Type of data set: protein assay.
The target in data set [2] is T1, Endothelin receptor type B (Homo sapiens, UniProt P24530).
T1 sequence (P24530 whole entry): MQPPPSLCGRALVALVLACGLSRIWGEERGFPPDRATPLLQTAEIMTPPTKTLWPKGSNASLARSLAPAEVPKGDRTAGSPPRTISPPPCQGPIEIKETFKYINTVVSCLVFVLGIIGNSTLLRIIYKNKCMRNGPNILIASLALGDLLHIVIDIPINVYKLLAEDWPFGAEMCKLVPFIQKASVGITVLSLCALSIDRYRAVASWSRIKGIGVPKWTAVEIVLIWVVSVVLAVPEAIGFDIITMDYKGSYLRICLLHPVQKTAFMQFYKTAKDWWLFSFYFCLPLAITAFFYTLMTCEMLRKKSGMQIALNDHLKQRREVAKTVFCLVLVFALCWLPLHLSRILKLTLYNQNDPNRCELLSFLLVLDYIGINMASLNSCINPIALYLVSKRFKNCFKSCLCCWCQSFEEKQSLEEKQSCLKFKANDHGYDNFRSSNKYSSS
The data set can be described thus: Binding ability determined by the displacement of [125 I]ET-3 from the human Endothelin B receptor.

The target of another data set is T2, Endothelin-1 receptor (Homo sapiens, UniProt P25101).
T2 sequence (P25101 whole entry): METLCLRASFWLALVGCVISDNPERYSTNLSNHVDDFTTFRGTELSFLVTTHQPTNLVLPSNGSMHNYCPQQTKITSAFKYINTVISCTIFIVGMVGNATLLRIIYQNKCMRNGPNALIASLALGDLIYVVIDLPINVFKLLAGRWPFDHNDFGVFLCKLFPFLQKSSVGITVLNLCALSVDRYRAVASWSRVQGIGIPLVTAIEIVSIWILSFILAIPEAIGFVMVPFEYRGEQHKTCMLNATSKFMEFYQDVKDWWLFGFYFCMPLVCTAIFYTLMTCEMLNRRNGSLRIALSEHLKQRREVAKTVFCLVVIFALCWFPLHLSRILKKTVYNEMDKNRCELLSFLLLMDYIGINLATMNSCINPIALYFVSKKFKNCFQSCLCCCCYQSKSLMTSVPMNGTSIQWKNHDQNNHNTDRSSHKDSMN
Kind of data set: Binding ability determined by the displacement of [125I]ET1 from the human endothelin A receptor.

A short description of data set [3]: Total drug exposure (5 mg/kg) when administered intravenously. Type of data set: ADME, organism-based. To be noted: in vivo, iv. Put shortly:
(§1)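 Rats dosed at 5 mg/kg by intravenous injection and by oral gavage. Time course of plasma drug levels compared between the two routes to give half-life and AUC0-∞. Oral bioavailability F is calculated from the two routes.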

The nature of data set [4]: Total drug exposure (5 mg/kg) when administered orally. It counts as ADME, organism-based. To be noted: in vivo, po. Put shortly: as §1
Data set [5] is described as follows: Oral bioavailability. It counts as ADME, organism-based. Conditions: eutheria, in vivo. Put shortly:
as §1

A short description of data set [6]: Half life (5 mg/kg) when administered intravenously. Type of data set: ADME, organism-based. Conditions: in vivo, iv. Put shortly:
as §1

A short description of data set [7]: Half life (5 mg/kg) when administered orally. It counts as ADME, organism-based. To be noted: in vivo, po. Summed up: as §1

For `COCCOc1ccc([C@H]2[C@H](C(=O)O)[C@@H](c3ccc4c(c3)OCO4)CN2CC(=O)NC(c2ccccc2C)c2ccccc2C)cc1` (stereo in doubt; form 2), the Ratio in data set [1] stood at 16000.
As for `CCC(CC)C(NC(=O)CN1C[C@H](c2ccc3c(c2)OCO3)[C@@H](C(=O)O)[C@@H]1c1ccc(OC)cc1)c1ccccc1` (stereo partly specified), the IC50 (commonly the concentration that gives 50% inhibition) in data set [2] is 1.1 nM; on Endothelin-1 receptor it was 2.5 nM. Besides, in data set [1], the Ratio was 2.27.
On the same counts, the results for `COc1ccc([C@H]2[C@H](C(=O)O)[C@@H](c3ccc4c(c3)OCO4)CN2CC(=O)NC(c2ccccc2)C(C)(C)C)cc1` (stereo partly specified) are 0.94 nM, 8.8 nM and 9.36.
Regarding `Cc1ccccc1C(NC(=O)CN1C[C@H](c2ccc3c(c2)OCO3)[C@@H](C(=O)O)[C@@H]1c1ccc(OCCOC(C)C)cc1)c1ccccc1C.O=C(O)C(F)(F)F` (stereo in doubt; form 1), the AUC (as a rule, concentration integrated over time) is 3030 ng·h/mL in data set [3] and 730 ng·h/mL in data set [4]. Also, in data set [5], the bioavailability (in general, the share of a dose that reaches the circulation, judged against a reference dose that is usually intravenous) came to 24%. Further, the results for the half-life in data set [6] and in data set [7] were 1.8 h and 4.8 h, respectively. For the same compound, the IC50 amounted to 1.9 nM in data set [2] and 51700 nM on Endothelin-1 receptor.
Regarding `COc1ccc([C@H]2[C@H](C(=O)O)[C@@H](c3ccc4c(c3)OCO4)CN2CC(=O)NC(Cc2ccccc2)c2ccccc2)cc1` (stereo partly specified), the IC50 in data set [2] was 47 nM; on Endothelin-1 receptor, 3.9 nM. Also, the Ratio in data set [1] was determined as 0.08.
On the same counts, the results for `CCc1ccccc1C(NC(=O)CN1C[C@H](c2ccc3c(c2)OCO3)[C@@H](C(=O)O)[C@@H]1c1ccc(OC)cc1)c1ccccc1C` (stereo partly specified) are 6.1 nM, 749 nM and 123.
On the same counts, the results for `COc1ccc([C@H]2[C@H](C(=O)O)[C@@H](c3ccc4c(c3)OCO4)CN2CC(=O)NC(c2ccccc2)(c2ccccc2)c2ccccc2)cc1` are 744 nM, 432 nM and 0.58.
Consider `COc1ccc([C@H]2[C@H](C(=O)O)[C@@H](c3ccc4c(c3)OCO4)CN2CC(=O)NC(c2ccccc2)c2ccccc2)cc1`, for which the IC50 came out at 8.1 nM in data set [2] and 45.9 nM at Endothelin-1 receptor. For the same compound, the Ratio in data set [1] was found to be 5.67.
On the same counts, the results for `COc1ccc([C@H]2[C@H](C(=O)O)[C@@H](c3ccc4c(c3)OCO4)CN2CC(=O)NC(c2ccccc2C)c2ccccc2C)cc1` are 1.1 nM, 161 nM and 146.
Regarding `COc1ccc([C@H]2[C@H](C(=O)O)[C@@H](c3ccc4c(c3)OCO4)CN2CC(=O)NC(c2ccccc2)c2ccccc2C)cc1` (stereo partly specified), the IC50 in data set [2] is 3.4 nM; at Endothelin-1 receptor, 63.5 nM. Also, the Ratio in data set [1] was 18.7.
For `Cc1ccccc1C(NC(=O)CN1C[C@H](c2ccc3c(c2)OCO3)[C@@H](C(=O)O)[C@@H]1c1ccc(OCCOC(C)C)cc1)c1ccccc1C` (stereo in doubt; form 2) [listing 1 of 2 here], the Ratio in data set [1] came out at 23400.
In the case of `CCCCC(NC(=O)CN1C[C@H](c2ccc3c(c2)OCO3)[C@@H](C(=O)O)[C@@H]1c1ccc(OC)cc1)c1ccccc1` (stereo partly specified), the values for the IC50 (in data set [2]; on Endothelin-1 receptor) were 5 nM and 1.6 nM, respectively. Moreover, the Ratio in data set [1] was determined as 0.32.
Take `COCCOc1ccc([C@H]2[C@H](C(=O)O)[C@@H](c3ccc4c(c3)OCO4)CN2CC(=O)NC(c2ccccc2C)c2ccccc2C)cc1` (stereo in doubt; form 1) [listing 1 of 2 here]: the Ratio in data set [1] was 12100.
`COCCOc1ccc([C@H]2[C@H](C(=O)O)[C@@H](c3ccc4c(c3)OCO4)CN2CC(=O)NC(c2ccccc2)C(C)(C)C)cc1` (stereo partly specified): the IC50 in data set [2] is 2.2 nM; on Endothelin-1 receptor it was 488 nM. For the same compound, in data set [1], the Ratio turned out to be 222.
With `Cc1ccccc1C(NC(=O)CN1C[C@H](c2ccc3c(c2)OCO3)[C@@H](C(=O)O)[C@@H]1c1ccc(OCCOC(C)C)cc1)c1ccccc1C` (stereo in doubt; form 2) [listing 2 of 2 here], the values for the half-maximal inhibitory concentration (IC50) (in data set [2]; on Endothelin-1 receptor) were 3.3 nM and 77400 nM, respectively.
Consider `COc1ccc([C@H]2[C@H](C(=O)O)[C@@H](c3ccc4c(c3)OCO4)CN2CC(=O)NC(CC(C)C)c2ccccc2)cc1` (stereo partly specified), for which the results for the IC50 (in data set [2]; at Endothelin-1 receptor) were 3.4 nM and 13.6 nM, respectively. For the same compound, the Ratio in data set [1] amounted to 4.
Take `COCCOc1ccc([C@H]2[C@H](C(=O)O)[C@@H](c3ccc4c(c3)OCO4)CN2CC(=O)NC(c2ccccc2C)c2ccccc2C)cc1` (stereo in doubt; form 1) [listing 2 of 2 here]: the figures for the IC50 (in data set [2]; on Endothelin-1 receptor) were 1.7 nM and 20600 nM, respectively.
For the compound `Cc1ccccc1C(NC(=O)CN1C[C@H](c2ccc3c(c2)OCO3)[C@@H](C(=O)O)[C@@H]1c1ccc(OCCOC(C)C)cc1)c1ccccc1C` (stereo in doubt; form 1), the Ratio in data set [1] came to 27200.
Consider `COc1ccc([C@H]2[C@H](C(=O)O)[C@@H](c3ccc4c(c3)OCO4)CN2CC(=O)NC(CC(C)(C)C)c2ccccc2)cc1` (stereo partly specified), for which the 50% inhibitory concentration (IC50) in data set [2] is 5 nM; at Endothelin-1 receptor, 131 nM. For the same compound, the Ratio in data set [1] was 26.2.
For the compound `COCCOc1ccc([C@H]2[C@H](C(=O)O)[C@@H](c3ccc4c(c3)OCO4)CN2CC(=O)NC(c2ccccc2C)c2ccccc2C)cc1.O=C(O)C(F)(F)F` (stereo in doubt; form 2), the figures for the exposure (AUC) in data set [3] and in data set [4] were 2500 ng·h/mL and 200 ng·h/mL, respectively. For the same compound, the bioavailability in data set [5] was found to be 8%. Further, the half-life (usually how long it takes for the measured level to halve) in data set [6] was 2.9 h; in data set [7], 0.55 h. Besides, the 50% inhibitory concentration (IC50) came to 1.7 nM in data set [2] and 27000 nM at Endothelin-1 receptor.
Consider `COc1ccc([C@H]2[C@H](C(=O)O)[C@@H](c3ccc4c(c3)OCO4)CN2CC(=O)NC(C)c2ccccc2C)cc1` (stereo partly specified), for which the half-inhibitory concentration (IC50) in data set [2] worked out at 18 nM; on Endothelin-1 receptor it was 16 nM. Moreover, the Ratio in data set [1] came out at 0.89.
As to `COc1ccc([C@H]2[C@H](C(=O)O)[C@@H](c3ccc4c(c3)OCO4)CN2CC(=O)NCC(c2ccccc2)c2ccccc2)cc1`, the values for the IC50 (in data set [2]; at Endothelin-1 receptor) were 108 nM and 199 nM, respectively. Besides, the Ratio in data set [1] amounted to 1.84.
On the same counts, the results for `COc1ccc([C@H]2[C@H](C(=O)O)[C@@H](c3ccc4c(c3)OCO4)CN2CC(=O)NC(c2ccccc2)c2cc(C)ccc2C)cc1` (stereo partly specified) are 31 nM, 122 nM and 3.94.
On the same counts, the results for `COc1ccc([C@H]2[C@H](C(=O)O)[C@@H](c3ccc4c(c3)OCO4)CN2CC(=O)NC(C)c2ccccc2)cc1` (stereo partly specified) are 20 nM, 5.5 nM and 0.28.
In the case of `COc1ccc([C@H]2[C@H](C(=O)O)[C@@H](c3ccc4c(c3)OCO4)CN2CC(=O)NC2c3ccccc3-c3ccccc32)cc1`, the figures for the IC50 (in data set [2]; at Endothelin-1 receptor) were 600 nM and 1230 nM, respectively. The Ratio in data set [1] worked out at 2.05.
On to `CCCC(NC(=O)CN1C[C@H](c2ccc3c(c2)OCO3)[C@@H](C(=O)O)[C@@H]1c1ccc(OC)cc1)c1ccccc1` (stereo partly specified), for which the half-maximal inhibitory concentration (IC50) in data set [2] was 7.3 nM; at Endothelin-1 receptor it was 3.7 nM. Also, in data set [1], the Ratio came to 0.51.
On the same counts, the results for `CCC(NC(=O)CN1C[C@H](c2ccc3c(c2)OCO3)[C@@H](C(=O)O)[C@@H]1c1ccc(OC)cc1)c1ccccc1` (stereo partly specified) are 2.6 nM, 1 nM and 0.38.
Take `CCc1ccccc1C(NC(=O)CN1C[C@H](c2ccc3c(c2)OCO3)[C@@H](C(=O)O)[C@@H]1c1ccc(OC)cc1)c1ccccc1CC`: the IC50 stood at 6.6 nM in data set [2] and 100 nM at Endothelin-1 receptor. Also, the Ratio in data set [1] turned out to be 15.2.
On the same counts, the results for `COc1ccc([C@H]2[C@H](C(=O)O)[C@@H](c3ccc4c(c3)OCO4)CN2CC(=O)NC(c2ccccc2)C(C)C)cc1` (stereo partly specified) are 2.1 nM, 0.7 nM and 0.33.
On the same counts, the results for `CC(C)OCCOc1ccc([C@H]2[C@H](C(=O)O)[C@@H](c3ccc4c(c3)OCO4)CN2CC(=O)NC(c2ccccc2)C(C)(C)C)cc1` (stereo partly specified) are 0.71 nM, 322 nM and 454.
On the same counts, the results for `CCc1ccccc1C(NC(=O)CN1C[C@H](c2ccc3c(c2)OCO3)[C@@H](C(=O)O)[C@@H]1c1ccc(OCCOC(C)C)cc1)c1ccccc1C` (stereo partly specified) are 3.3 nM, 14300 nM and 4320.
